The values below come from ChEMBL document CHEMBL3044585, “Potent in vivo antifungal activity against powdery mildews of pregnane glycosides from the roots of Cynanchum wilfordii” (J Agric Food Chem, 2011).

Values after ≈ are worked out from the molar mass of the structure shown.

The subject of assay [1] is Blumeria hordei. Nature of the assay: Antifungal activity against Blumeria graminis f. sp. hordei assessed as control of barley powdery mildew at 16 ug/mL treated 1 day before inoculation. The format is functional. In a few lines:
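Barley plants in pots treated with sample in Tween 20 solution and inoculated 1 day later (protective assay). Randomized complete block design, three replicates per treatment, experiment run twice. Infected leaf area (%) scored. % control = 100[(A−B)/A], where A is the infection area on leaves sprayed with Tween 20 solution alone; reported ± standard deviation.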

For assay [2], the system named is Blumeria hordei. As to the kind of experiment: Antifungal activity against Blumeria graminis f. sp. hordei assessed as control of barley powdery mildew treated 1 day before inoculation. The class given is functional, organism-based. In a few lines: (§1)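 One-day protective test on barley against powdery mildew: plants treated 1 day before inoculation, with Tween 20 solution alone as the untreated reference. Pots in randomized complete block design, three replicates per treatment, experiment run twice. Infected leaf area (%) scored; % control = 100[(A − B)/A], A = infection on Tween 20-sprayed leaves, B = infection on treated leaves; reported ± standard deviation.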

For assay [3], the system named is Blumeria hordei. As to the kind of experiment: Antifungal activity against Blumeria graminis f. sp. hordei assessed as control of barley powdery mildew at 63 ug/mL treated 1 day before inoculation. The class given is functional. In a few lines:
as §1

The test system of assay [4] is Podosphaera macularis. As to the kind of experiment: Antifungal activity against Sphaerotheca humuli assessed as diseased fruits in strawberry powdery mildew at 4000 fold dilution (reference value: 62.2%). The format is functional. The essentials:
(§2)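 Commercial greenhouse trial on strawberry cv. Janghee. Plots were 4 m long, with data taken from the middle 3 m. Sprays applied by hand-held sprayer until runoff, three times at 1-week intervals. Before each spray, ripe fruits were harvested and total and diseased fruits counted. Percentage of diseased fruits given as the mean of three replicates; disease-control percentage calculated relative to untreated control.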

The test system of assay [5] is Podosphaera macularis. Nature of the assay: Antifungal activity against Sphaerotheca humuli assessed as control of strawberry powdery mildew at 4000 fold dilution. The class given is functional. The essentials:
as §2

Where [6] appears, read: Blumeria hordei, read-out: IC50.

With `CO[C@H]1C[C@H](O[C@H]2[C@@H](OC)C[C@H](O[C@H]3CC[C@@]4(C)C(=CC[C@]5(O)[C@@H]4C[C@@H](OC(=O)/C=C(\C)C(C)C)[C@@]4(C)[C@]5(O)CC[C@]4(O)C(C)=O)C3)O[C@@H]2C)O[C@@H](C)[C@H]1O[C@H]1C[C@H](OC)[C@H](O[C@H]2C[C@@H](OC)[C@@H](O)[C@H](C)O2)[C@@H](C)O1` [WILFOSIDE C1N], the Activity is 95% in the assay on Blumeria hordei [1] and more than 77% in the assay on Blumeria hordei [3]. The IC50 in the assay on Blumeria hordei [2] (setting [6]) amounted to 3.24 µg/mL (≈ 3.04 µM). `CO[C@H]1C[C@H](O[C@H]2[C@@H](OC)C[C@H](O[C@H]3CC[C@@]4(C)C(=CC[C@]5(O)[C@@H]4C[C@@H](OC(=O)/C=C(\C)C(C)C)[C@@]4(C)[C@]5(O)CC[C@]4(O)C(C)=O)C3)O[C@@H]2C)O[C@@H](C)[C@H]1O[C@H]1C[C@H](OC)[C@H](O[C@H]2C[C@@H](OC)[C@@H](O[C@@H]3O[C@H](CO)[C@@H](O[C@@H]4O[C@H](CO)[C@@H](O)[C@H](O)[C@H]4O)[C@H](O)[C@H]3O)[C@H](C)O2)[C@@H](C)O1` [WILFOSIDE C1GG]: the IC50 with Blumeria hordei [2] (setting [6]) is 28.3 µg/mL (≈ 20.4 µM). Also, the Activity in the assay on Blumeria hordei [3] is recorded as more than 77%. With `Cc1cc(O)c2c(c1)C(=O)c1cccc(O)c1C2=O` [CHRYSOPHANOL], the IC50 in the assay on Blumeria hordei [2] (setting [6]) was 4.7 µg/mL (≈ 18.5 µM).

Take `NC(=O)OC[C@H](O)[C@@H](O)[C@H](N)C(=O)N[C@H](C(=O)O)[C@H]1O[C@@H](n2cc(CO)c(=O)[nH]c2=O)[C@H](O)[C@@H]1O` [POLYOXIN B]: the IC50 in the assay with Blumeria hordei [2] (setting [6]) was found to be 71.4 µg/mL (≈ 141 µM).

With `CCCOC/C(=N\c1ccc(Cl)cc1C(F)(F)F)n1ccnc1` [TRIFLUMIZOLE], the values for the Activity with Podosphaera macularis [4] and in the assay with Podosphaera macularis [5] were 7.2% and 89%, respectively. For the compound `CO[C@H]1C[C@H](O[C@H]2[C@@H](OC)C[C@H](O[C@H]3CC[C@@]4(C)C(=CC[C@]5(O)[C@@H]4C[C@@H](OC(=O)/C=C/c4ccccc4)[C@@]4(C)[C@]5(O)CC[C@]4(O)C(C)=O)C3)O[C@@H]2C)O[C@@H](C)[C@H]1O[C@H]1C[C@H](OC)[C@H](O[C@H]2C[C@@H](OC)[C@@H](O)[C@H](C)O2)[C@@H](C)O1` [WILFOSIDE K1N], in the assay with Blumeria hordei [2], the concentration for half-maximal inhibition (IC50) result was “Not Active”. `CO[C@H]1C[C@H](O[C@H]2[C@@H](OC)C[C@H](O[C@H]3CC[C@@]4(C)C(=CC[C@]5(O)[C@@H]4C[C@@H](OC(=O)/C=C(\C)C(C)C)[C@@]4(C)[C@]5(O)CC[C@]4(O)C(C)=O)C3)O[C@@H]2C)O[C@@H](C)[C@H]1O[C@H]1C[C@H](OC)[C@H](O[C@H]2C[C@@H](OC)[C@@H](O[C@@H]3O[C@H](CO)[C@@H](O)[C@H](O)[C@H]3O)[C@H](C)O2)[C@@H](C)O1` [WILFOSIDE C1G]: the Activity is on record as 78% in the assay with Blumeria hordei [1] and more than 77% in the assay with Blumeria hordei [3]. Moreover, the IC50 in the assay on Blumeria hordei [2] (setting [6]) came to 12.9 µg/mL (≈ 10.5 µM).

For `CO[C@H]1C[C@H](O[C@H]2[C@@H](OC)C[C@H](O[C@H]3CC[C@@]4(C)C(=CC[C@]5(O)[C@@H]4C[C@@H](OC(=O)/C=C/c4ccccc4)[C@@]4(C)[C@]5(O)CC[C@]4(O)C(C)=O)C3)O[C@@H]2C)O[C@@H](C)[C@H]1O[C@H]1C[C@H](OC)[C@H](O[C@H]2C[C@@H](OC)[C@@H](O[C@@H]3O[C@H](CO)[C@@H](O[C@@H]4O[C@H](CO)[C@@H](O)[C@H](O)[C@H]4O)[C@H](O)[C@H]3O)[C@H](C)O2)[C@@H](C)O1` [WILFOSIDE K1GG], the 50% inhibitory concentration (IC50) entry in the assay on Blumeria hordei [2] is “Not Active”. `CC(=O)c1c(C)cc2cccc(O)c2c1O` [NEPODIN]: in the assay on Blumeria hordei [2] (setting [6]), the IC50 was 20 µg/mL (≈ 92.5 µM).

As a reminder, the IC50 is the point on the concentration scale where inhibition reaches its midpoint.
